In ChEMBL document CHEMBL1139952, “Cytotoxic Mannich bases of 6-(3-aryl-2-propenoyl)-2(3H)-benzoxazolones” (Eur J Med Chem, 2007):
pIC50: −log10 of the molar value. Calls of active or inactive are those of the source. The rule behind the calls is not given here.

How the values were obtained:
Format in all cases: functional, cell-based
BV-173 [1] = assay: Cytotoxicity against human BV173 cells after 72 hrs by MTT assay; details: BV-173, 72 h
How it was run: (§1)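 Suspension cultures (BV-173 pre-B-cell leukemia or K-562 chronic myeloid leukemia, from DSMZ) kept in log phase in RPMI-1640 with 10% FBS and 2 mM L-glutamine, 37 °C, humidified 5% CO2. Compounds dissolved in DMSO and diluted in RPMI-1640, final DMSO at most 0.5%. Exposure 72 h, MTT-dye reduction read-out. Six wells per concentration, experiments in triplicate, IC50 from concentration-response fits.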

K562 = assay: Cytotoxicity against human K562 cells after 72 hrs by MTT assay; details: K562, 72 h; how it was run: as §1
BV-173 [2] = assay: Induction of apoptosis in BV173 cells assessed as DNA fragmentation at 2.5 uM after 24hrs; details: Homo sapiens
How it was run: (§2)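 Apoptosis assay: exponentially growing BV-173 cells, 1 × 10⁶, exposed 24 h to compound or etoposide, with solvent-treated cells as controls. DNA was extracted from the cytosolic fraction and examined for fragmentation as laddering beside a DNA-laddering marker.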

BV-173 [3] = assay: Induction of apoptosis in BV173 cells assessed as DNA fragmentation at 0.25 uM after 24hrs; details: Homo sapiens, 2.5 uM, in the assay text read “2.5 uM” for “0.25 uM”; how it was run: as §2

SMILES: COc1ccc(/C=C/C(=O)c2ccc3[nH]c(=O)oc3c2)cc1
- pIC50 (BV-173 [1]): 5.04

SMILES: O=C(/C=C/c1ccccc1)c1ccc2c(c1)oc(=O)n2CN1CCN(Cc2ccccc2)CC1
- pIC50 (K562): 4.53
- pIC50 (BV-173 [1]): 5.03

SMILES: COc1ccccc1N1CCN(Cn2c(=O)oc3cc(C(=O)/C=C/c4ccccc4)ccc32)CC1
- pIC50 (K562): 4.52
- pIC50 (BV-173 [1]): 5.04

SMILES: COc1ccc(/C=C/C(=O)c2ccc3c(c2)oc(=O)n3CN2CCN(c3ccccc3OC)CC2)cc1
- pIC50 (K562): 4.91
- pIC50 (BV-173 [1]): 5.27
- Activity (BV-173 [2]): Active

SMILES: COc1cc([C@@H]2c3cc4c(cc3[C@@H](O[C@@H]3O[C@@H]5CO[C@@H](C)O[C@H]5[C@H](O)[C@H]3O)[C@H]3COC(=O)[C@H]23)OCO4)cc(OC)c1O [ETOPOSIDE]
- pIC50 (K562): 5.51
- pIC50 (BV-173 [1]): 6.05
- Activity (BV-173 [3]): Active

SMILES: COc1ccc(/C=C/C(=O)c2ccc3c(c2)oc(=O)n3CN2CCSCC2)cc1
- pIC50 (K562): 4.67
- pIC50 (BV-173 [1]): 5.21
- Activity (BV-173 [2]): Active

SMILES: O=C(/C=C/c1ccccc1)c1ccc2c(c1)oc(=O)n2CN1CCOCC1
- pIC50 (K562): 4.50
- pIC50 (BV-173 [1]): 5.13

SMILES: O=C(/C=C/c1ccccc1)c1ccc2[nH]c(=O)oc2c1
- pIC50 (BV-173 [1]): 4.74

SMILES: COc1ccc(/C=C/C(=O)c2ccc3c(c2)oc(=O)n3CN2CCOCC2)cc1
- pIC50 (K562): 4.64
- pIC50 (BV-173 [1]): 5.33

SMILES: COc1ccc(/C=C/C(=O)c2ccc3c(c2)oc(=O)n3CN2CCN(Cc3ccccc3)CC2)cc1
- pIC50 (K562): 4.62
- pIC50 (BV-173 [1]): 5.21

SMILES: COc1ccc(/C=C/C(=O)c2ccc3c(c2)oc(=O)n3CN(C)C)cc1
- pIC50 (BV-173 [1]): 4.75

SMILES: O=C(/C=C/c1ccccc1)c1ccc2c(c1)oc(=O)n2CN1CCSCC1
- pIC50 (K562): 4.37
- pIC50 (BV-173 [1]): 5.10

SMILES: CN(C)Cn1c(=O)oc2cc(C(=O)/C=C/c3ccccc3)ccc21
- pIC50 (K562): 4.57
- pIC50 (BV-173 [1]): 5.18

SMILES: O=C(/C=C/c1ccccc1)c1ccc2c(c1)oc(=O)n2CN1CCCCC1
- pIC50 (K562): 4.42
- pIC50 (BV-173 [1]): 5.09

SMILES: COc1ccc(/C=C/C(=O)c2ccc3c(c2)oc(=O)n3CN2CCCCC2)cc1
- pIC50 (BV-173 [1]): 4.82
